Measured values: ChEMBL document CHEMBL1125422, “Low molecular weight proteins as carriers for renal drug targeting. Preparation of drug-protein conjugates and drug-spacer derivatives and their catabolism in renal cortex homogenates and lysosomal lysates” (J Med Chem, 1992)
Where “and” joins values, the source holds several entries; their conditions need not be identical. Identical values can stand only once. Square brackets hold non-standard residues; d marks the D form. Peptide text beside a SMILES is read from it. * marks the point of attachment. ξ: configuration not given here. βNA = c1ccc2cc(N*)ccc2c1; Cbz = O=C(OCc1ccccc1)*; ξP = O=C(O)C1CCCN1

What was measured:
Rattus norvegicus [1] = species on record: Rattus norvegicus; test: (§1) Lysozyme-conjugated prodrugs: in vitro stability at pH 7.4; assay type: functional
Method in brief: (§2)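 Conjugate incubated 24 h in pH 5.0 buffer, pH 7.4 buffer, or plasma buffered at pH 7.4. Samples were deproteinized with ACN, MeOH or 2 N HCl, centrifuged, and analyzed by RP-HPLC against an internal standard. Release is % parent drug = parent/(parent + derivative) from IS-normalized peak-area ratios, mean of at least two separate incubations.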

Rattus norvegicus [2] = species on record: Rattus norvegicus; test: (§3) Lysozyme-conjugated prodrugs: in vitro stability at pH 5; assay type: functional; method in brief: as §2
Rattus norvegicus [3] = species on record: Rattus norvegicus; test: as §1; assay type: functional; method in brief: as §2; remark: listed apart in the source
Rattus norvegicus [4] = species on record: Rattus norvegicus; test: as §3; assay type: functional; method in brief: as §2; remark: listed apart in the source
Rattus norvegicus [5] = species on record: Rattus norvegicus; test: as §3; assay type: ADME; method in brief: as §2
Rattus norvegicus [6] = species on record: Rattus norvegicus; test: as §1; assay type: functional; method in brief: as §2; remark: listed apart in the source
Rattus norvegicus [7] = species on record: Rattus norvegicus; test: as §1; assay type: functional; method in brief: as §2; remark: listed apart in the source

SMILES	Drug release (Rattus norvegicus [1]) [%]	Drug release (Rattus norvegicus [2]) [%]	Drug release (Rattus norvegicus [3]) [%]	Drug release (Rattus norvegicus [4]) [%]	Drug release (Rattus norvegicus [5])	Drug release (Rattus norvegicus [6])	Drug release (Rattus norvegicus [7]) [%]
O=C(N[C@@H](Cc1ccccc1)C(=O)O)C1CCCN1C(=O)OCc1ccccc1 (stereo not given in full) (Cbz-[ξP]-Phe-OH)	100	100	100	100	0%	0%	–
COc1ccc2c(c1)c(CC(=O)NCCCC[C@H](NC(=O)OCc1ccccc1)C(=O)O)c(C)n2C(=O)c1ccc(Cl)cc1	–	0	0	–	0%	0%	–
C[C@H](NC(=O)OCc1ccccc1)C(=O)N1CCC[C@H]1C(=O)N[C@@H](Cc1ccccc1)C(=O)O (Cbz-Ala-Pro-Phe-OH)	–	0	96	–	0%	0%	–
Cc1cc(NS(=O)(=O)c2ccc(NC(=O)CC3=CC(=O)OC3=O)cc2)no1	8	84	8	84	100% and 80%	15% and 7%	7
COc1ccc2cc(C(C)C(=O)NC(Cc3ccc(O)cc3)C(=O)O)ccc2c1 (stereo not given)	<1	<1	<1	<1	< 1%	<1%	<1
COc1ccc2cc(C(C)C(=O)NCC(=O)O)ccc2c1 (stereo not given)	–	0	0	–	0%	0%	–
CC(C)C[C@H](N)C(=O)Nc1nc(N)c2nc(-c3ccccc3)c(N)nc2n1	–	<5	<5	–	0%	0%	–
CC(C)C[C@H](N)C(=O)Nc1nc(N)nc2nc(N)c(-c3ccccc3)nc12	–	0	0	–	0%	0%	–
COc1ccc2c(c1)c(CC(=O)N[C@@H](CC(C)C)C(=O)O)c(C)n2C(=O)c1ccc(Cl)cc1	–	0	0	–	0%	0%	–
COc1ccc2cc(C(C)C(=O)N[C@H](C(=O)O)C(C)C)ccc2c1 (stereo not given in full)	–	0	0	–	0%	0%	–
COc1ccc2cc(C(C)C(=O)N[C@@H](Cc3ccccc3)C(=O)O)ccc2c1 (stereo not given in full)	–	0	0	–	0%	0%	–
COc1ccc2c(c1)c(CC(=O)N[C@@H](Cc1c[nH]c3ccccc13)C(=O)O)c(C)n2C(=O)c1ccc(Cl)cc1	–	0	0	–	0%	0%	–
COc1ccc2c(c1)c(CC(=O)N[C@@H](Cc1ccc(O)cc1)C(=O)O)c(C)n2C(=O)c1ccc(Cl)cc1	–	0	0	–	0%	0%	–
COc1ccc2cc(C(C)C(=O)N[C@@H](Cc3c[nH]c4ccccc34)C(=O)O)ccc2c1 (stereo not given in full)	–	0	0	–	0%	0%	–
COc1ccc2cc(C(C)C(=O)N[C@@H](Cc3ccc(O)cc3)C(=O)O)ccc2c1 (stereo not given in full)	–	0	0	–	0%	0%	–
COc1ccc2cc(C(C)C(=O)O[C@@H](C)C(=O)O)ccc2c1 (stereo in doubt; 1r)	3	100	15	100	0.6%	1.4%	13
COc1ccc2cc(C(C)C(=O)NC(CC(C)C)C(=O)O)ccc2c1 (stereo not given)	<1	<1	<1	<1	< 1%	<1%	<1
NCC(=O)N[C@@H](Cc1ccccc1)C(=O)Nc1ccc2ccccc2c1 (H-Gly-Phe-βNA)	100	100	100	100	0%	0%	–
COc1ccc2cc(C(C)C(=O)N[C@@H](CC(C)C)C(=O)O)ccc2c1 (stereo not given in full)	–	0	0	–	0%	0%	–
COc1ccc2c(c1)c(CC(=O)NCC(=O)O)c(C)n2C(=O)c1ccc(Cl)cc1	–	0	0	–	0%	0%	–
NCCCC[C@H](NC(=O)c1ccccc1)C(=O)O	–	0	0	–	0%	0%	–
